# Measured values published in ChEMBL document CHEMBL4689842, “EUbOPEN Chemogenomics Library wave 1” (2021).
# Where “and” joins values, the source holds several entries; their conditions need not be identical. Equal values may be shown once.
# System: U2OS
# Test: Multiplex assay against U2OS
# Type: toxicity, cell-based
# Conditions: human
# Summary of the method: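 Hoechst33342, BioTracker Green Microtubule Cytoskeleton Dye, MitoTracker Red and Annexin V Alexa Fluor 680 were added to live cells at seeding, and imaging on a CQ1 microscope at 37°C and 5% CO2 followed compound addition. Gating by CellPathfinder machine learning separated cells into Hoechst high-intensity objects or normal cells, then normal cells into healthy, pyknosed or fragmented nuclei, then pyknosed cells into mitotic or apoptotic. Per cents of healthy-nucleus cells are reported for the tubulin, mitochondrial-mass and membrane-permeability phenotypes.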
# [1] = 12 h, 1 µM, compound concentration 1 uM, replicate 1
# [2] = 12 h, 1 µM, compound concentration 1 uM, replicate 2
# [3] = 12 h, 10 µM, compound concentration 10 uM, replicate 1
# [4] = 12 h, 10 µM, compound concentration 10 uM, replicate 2
# [5] = 24 h, 1 µM, compound concentration 1 uM, replicate 1
# [6] = 24 h, 1 µM, compound concentration 1 uM, replicate 2
# [7] = 24 h, 10 µM, compound concentration 10 uM, replicate 1
# [8] = 24 h, 10 µM, compound concentration 10 uM, replicate 2
smiles,measurement,setting,value
O=C(Nc1cccnn1)N1CCC(=Cc2cccc(Oc3ccc(C(F)(F)F)cn3)c2)CC1,Population Apoptotic (%),[1],36%
same,Population Fragmented Nuclei (%),[1],1%
same,Population Healthy Nuclei (%),[1],87%
same,Population Hoechst High Intensity Objects (%),[1],3%
same,Population Membrane Permeable-Phenotype (%),[1],33%
same,Population Mitochondria Different-Phenotype (%),[1],5%
same,Population Mitotic Cells (%),[1],63%
same,Population Normal (%),[1],96%
same,Population Pyknosed Nuclei (%),[1],10%
same,Population Tubulin-Different-Phenotype (%),[1],26%
same,Total Cell Count,[1],187
same,Population Apoptotic (%),[2],14%
same,Population Fragmented Nuclei (%),[2],13%
same,Population Healthy Nuclei (%),[2],78%
same,Population Hoechst High Intensity Objects (%),[2],16%
same,Population Membrane Permeable-Phenotype (%),[2],30%
same,Population Mitochondria Different-Phenotype (%),[2],24%
same,Population Mitotic Cells (%),[2],85%
same,Population Normal (%),[2],83%
same,Population Pyknosed Nuclei (%),[2],7%
same,Population Tubulin-Different-Phenotype (%),[2],18%
same,Total Cell Count,[2],101
same,Population Apoptotic (%),[3],83%
same,Population Fragmented Nuclei (%),[3],4%
same,Population Healthy Nuclei (%),[3],92%
same,Population Hoechst High Intensity Objects (%),[3],3%
same,Population Membrane Permeable-Phenotype (%),[3],8%
same,Population Mitochondria Different-Phenotype (%),[3],22%
same,Population Mitotic Cells (%),[3],16%
same,Population Normal (%),[3],96%
same,Population Pyknosed Nuclei (%),[3],3%
same,Population Tubulin-Different-Phenotype (%),[3],22%
same,Total Cell Count,[3],311
same,Population Apoptotic (%),[4],0%
same,Population Fragmented Nuclei (%),[4],8%
same,Population Healthy Nuclei (%),[4],91%
same,Population Hoechst High Intensity Objects (%),[4],15%
same,Population Membrane Permeable-Phenotype (%),[4],12%
same,Population Mitochondria Different-Phenotype (%),[4],24%
same,Population Mitotic Cells (%),[4],0%
same,Population Normal (%),[4],84%
same,Population Pyknosed Nuclei (%),[4],0%
same,Population Tubulin-Different-Phenotype (%),[4],16%
same,Total Cell Count,[4],336
same,Population Apoptotic (%),[5],18%
same,Population Fragmented Nuclei (%),[5],2%
same,Population Healthy Nuclei (%),[5],83%
same,Population Hoechst High Intensity Objects (%),[5],2%
same,Population Membrane Permeable-Phenotype (%),[5],21%
same,Population Mitochondria Different-Phenotype (%),[5],11%
same,Population Mitotic Cells (%),[5],81%
same,Population Normal (%),[5],97%
same,Population Pyknosed Nuclei (%),[5],14%
same,Population Tubulin-Different-Phenotype (%),[5],17%
same,Total Cell Count,[5],250
same,Population Apoptotic (%),[6],27%
same,Population Fragmented Nuclei (%),[6],10%
same,Population Healthy Nuclei (%),[6],79%
same,Population Hoechst High Intensity Objects (%),[6],14%
same,Population Membrane Permeable-Phenotype (%),[6],19%
same,Population Mitochondria Different-Phenotype (%),[6],22%
same,Population Mitotic Cells (%),[6],72%
same,Population Normal (%),[6],85%
same,Population Pyknosed Nuclei (%),[6],10%
same,Population Tubulin-Different-Phenotype (%),[6],11%
same,Total Cell Count,[6],114
same,Population Apoptotic (%),[7],33%
same,Population Fragmented Nuclei (%),[7],2%
same,Population Healthy Nuclei (%),[7],95%
same,Population Hoechst High Intensity Objects (%),[7],3%
same,Population Membrane Permeable-Phenotype (%),[7],5%
same,Population Mitochondria Different-Phenotype (%),[7],20%
same,Population Mitotic Cells (%),[7],66%
same,Population Normal (%),[7],96%
same,Population Pyknosed Nuclei (%),[7],2%
same,Population Tubulin-Different-Phenotype (%),[7],26%
same,Total Cell Count,[7],221
same,Population Apoptotic (%),[8],83%
same,Population Fragmented Nuclei (%),[8],4%
same,Population Healthy Nuclei (%),[8],89%
same,Population Hoechst High Intensity Objects (%),[8],7%
same,Population Membrane Permeable-Phenotype (%),[8],8%
same,Population Mitochondria Different-Phenotype (%),[8],31%
same,Population Mitotic Cells (%),[8],16%
same,Population Normal (%),[8],92%
same,Population Pyknosed Nuclei (%),[8],5%
same,Population Tubulin-Different-Phenotype (%),[8],14%
same,Total Cell Count,[8],231
CN([C@@H](Cc1ccc(OS(=O)(=O)c2cccc3cnccc23)cc1)C(=O)N1CCN(c2ccccc2)CC1)S(=O)(=O)c1cccc2cnccc12,Population Apoptotic (%),[1],52% and 61%
same,Population Fragmented Nuclei (%),[1],3% and 2%
same,Population Healthy Nuclei (%),[1],83% and 89%
same,Population Hoechst High Intensity Objects (%),[1],1%
same,Population Membrane Permeable-Phenotype (%),[1],38% and 75%
same,Population Mitochondria Different-Phenotype (%),[1],32% and 23%
same,Population Mitotic Cells (%),[1],47% and 38%
same,Population Normal (%),[1],98%
same,Population Pyknosed Nuclei (%),[1],12% and 7%
same,Population Tubulin-Different-Phenotype (%),[1],99%
same,Total Cell Count,[1],150 and 181
same,Population Apoptotic (%),[2],25% and 40%
same,Population Fragmented Nuclei (%),[2],16% and 6%
same,Population Healthy Nuclei (%),[2],74% and 79%
same,Population Hoechst High Intensity Objects (%),[2],13% and 15%
same,Population Membrane Permeable-Phenotype (%),[2],33% and 69%
same,Population Mitochondria Different-Phenotype (%),[2],46% and 45%
same,Population Mitotic Cells (%),[2],75% and 60%
same,Population Normal (%),[2],86% and 84%
same,Population Pyknosed Nuclei (%),[2],9% and 13%
same,Population Tubulin-Different-Phenotype (%),[2],100%
same,Total Cell Count,[2],104 and 101
same,Population Apoptotic (%),[5],69% and 58%
same,Population Fragmented Nuclei (%),[5],4% and 5%
same,Population Healthy Nuclei (%),[5],75% and 73%
same,Population Hoechst High Intensity Objects (%),[5],2% and 1%
same,Population Membrane Permeable-Phenotype (%),[5],25% and 68%
same,Population Mitochondria Different-Phenotype (%),[5],55%
same,Population Mitotic Cells (%),[5],30% and 41%
same,Population Normal (%),[5],97% and 98%
same,Population Pyknosed Nuclei (%),[5],20% and 21%
same,Population Tubulin-Different-Phenotype (%),[5],98% and 99%
same,Total Cell Count,[5],154 and 198
same,Population Apoptotic (%),[6],57% and 53%
same,Population Fragmented Nuclei (%),[6],15% and 12%
same,Population Healthy Nuclei (%),[6],68%
same,Population Hoechst High Intensity Objects (%),[6],12% and 9%
same,Population Membrane Permeable-Phenotype (%),[6],32% and 54%
same,Population Mitochondria Different-Phenotype (%),[6],62% and 70%
same,Population Mitotic Cells (%),[6],42% and 46%
same,Population Normal (%),[6],87% and 90%
same,Population Pyknosed Nuclei (%),[6],15%
same,Population Tubulin-Different-Phenotype (%),[6],100%
same,Total Cell Count,[6],99 and 102
CCCS(=O)(=O)Nc1ccc(F)c(C(=O)c2c[nH]c3ncc(Cl)cc23)c1F [PLX-4720],Population Apoptotic (%),[1],55%
same,Population Fragmented Nuclei (%),[1],6%
same,Population Healthy Nuclei (%),[1],88%
same,Population Hoechst High Intensity Objects (%),[1],2%
same,Population Membrane Permeable-Phenotype (%),[1],14%
same,Population Mitochondria Different-Phenotype (%),[1],21%
same,Population Mitotic Cells (%),[1],44%
same,Population Normal (%),[1],97%
same,Population Pyknosed Nuclei (%),[1],5%
same,Population Tubulin-Different-Phenotype (%),[1],26%
same,Total Cell Count,[1],145
same,Population Apoptotic (%),[2],33%
same,Population Fragmented Nuclei (%),[2],7%
same,Population Healthy Nuclei (%),[2],89%
same,Population Hoechst High Intensity Objects (%),[2],15%
same,Population Membrane Permeable-Phenotype (%),[2],12%
same,Population Mitochondria Different-Phenotype (%),[2],24%
same,Population Mitotic Cells (%),[2],66%
same,Population Normal (%),[2],84%
same,Population Pyknosed Nuclei (%),[2],3%
same,Population Tubulin-Different-Phenotype (%),[2],28%
same,Total Cell Count,[2],153
same,Population Apoptotic (%),[3],50%
same,Population Healthy Nuclei (%),[3],89%
same,Population Hoechst High Intensity Objects (%),[3],3%
same,Population Membrane Permeable-Phenotype (%),[3],8%
same,Population Mitochondria Different-Phenotype (%),[3],30%
same,Population Mitotic Cells (%),[3],50%
same,Population Normal (%),[3],96%
same,Population Pyknosed Nuclei (%),[3],4%
same,Population Tubulin-Different-Phenotype (%),[3],26%
same,Total Cell Count,[3],164
same,Population Apoptotic (%),[4],0%
same,Population Fragmented Nuclei (%),[4],6%
same,Population Healthy Nuclei (%),[4],88%
same,Population Hoechst High Intensity Objects (%),[4],9%
same,Population Membrane Permeable-Phenotype (%),[4],11%
same,Population Mitochondria Different-Phenotype (%),[4],31%
same,Population Mitotic Cells (%),[4],100%
same,Population Normal (%),[4],90%
same,Population Pyknosed Nuclei (%),[4],5%
same,Population Tubulin-Different-Phenotype (%),[4],23%
same,Total Cell Count,[4],101
same,Population Apoptotic (%),[5],43%
same,Population Fragmented Nuclei (%),[5],5%
same,Population Healthy Nuclei (%),[5],86%
same,Population Hoechst High Intensity Objects (%),[5],3%
same,Population Membrane Permeable-Phenotype (%),[5],16%
same,Population Mitochondria Different-Phenotype (%),[5],26%
same,Population Mitotic Cells (%),[5],56%
same,Population Normal (%),[5],96%
same,Population Pyknosed Nuclei (%),[5],7%
same,Population Tubulin-Different-Phenotype (%),[5],22%
same,Total Cell Count,[5],201
same,Population Apoptotic (%),[6],11%
same,Population Fragmented Nuclei (%),[6],3%
same,Population Healthy Nuclei (%),[6],88%
same,Population Hoechst High Intensity Objects (%),[6],11%
same,Population Membrane Permeable-Phenotype (%),[6],9%
same,Population Mitochondria Different-Phenotype (%),[6],25%
same,Population Mitotic Cells (%),[6],88%
same,Population Normal (%),[6],88%
same,Population Pyknosed Nuclei (%),[6],8%
same,Population Tubulin-Different-Phenotype (%),[6],23%
same,Total Cell Count,[6],198
same,Population Apoptotic (%),[7],20%
same,Population Fragmented Nuclei (%),[7],2%
same,Population Healthy Nuclei (%),[7],92%
same,Population Hoechst High Intensity Objects (%),[7],2%
same,Population Membrane Permeable-Phenotype (%),[7],5%
same,Population Mitochondria Different-Phenotype (%),[7],32%
same,Population Mitotic Cells (%),[7],80%
same,Population Normal (%),[7],97%
same,Population Pyknosed Nuclei (%),[7],5%
same,Population Tubulin-Different-Phenotype (%),[7],24%
same,Total Cell Count,[7],152
same,Population Apoptotic (%),[8],57%
same,Population Fragmented Nuclei (%),[8],4%
same,Population Healthy Nuclei (%),[8],91%
same,Population Hoechst High Intensity Objects (%),[8],7%
same,Population Membrane Permeable-Phenotype (%),[8],7%
same,Population Mitochondria Different-Phenotype (%),[8],38%
same,Population Mitotic Cells (%),[8],42%
same,Population Normal (%),[8],92%
same,Population Pyknosed Nuclei (%),[8],3%
same,Population Tubulin-Different-Phenotype (%),[8],32%
same,Total Cell Count,[8],93
